For orientation: IC50 means the concentration that gives 50% inhibition.

Our source for the IC50 values is PubChem BioAssay AID624067 (The Scripps Research Institute Molecular Screening Center, 2012).

The structures appear in SMILES notation. Where “and” joins values, the source holds several entries; their conditions need not be identical. Equal entries are not always repeated.

Insulin-degrading enzyme (Homo sapiens), sequence (P14735 whole entry, looked up): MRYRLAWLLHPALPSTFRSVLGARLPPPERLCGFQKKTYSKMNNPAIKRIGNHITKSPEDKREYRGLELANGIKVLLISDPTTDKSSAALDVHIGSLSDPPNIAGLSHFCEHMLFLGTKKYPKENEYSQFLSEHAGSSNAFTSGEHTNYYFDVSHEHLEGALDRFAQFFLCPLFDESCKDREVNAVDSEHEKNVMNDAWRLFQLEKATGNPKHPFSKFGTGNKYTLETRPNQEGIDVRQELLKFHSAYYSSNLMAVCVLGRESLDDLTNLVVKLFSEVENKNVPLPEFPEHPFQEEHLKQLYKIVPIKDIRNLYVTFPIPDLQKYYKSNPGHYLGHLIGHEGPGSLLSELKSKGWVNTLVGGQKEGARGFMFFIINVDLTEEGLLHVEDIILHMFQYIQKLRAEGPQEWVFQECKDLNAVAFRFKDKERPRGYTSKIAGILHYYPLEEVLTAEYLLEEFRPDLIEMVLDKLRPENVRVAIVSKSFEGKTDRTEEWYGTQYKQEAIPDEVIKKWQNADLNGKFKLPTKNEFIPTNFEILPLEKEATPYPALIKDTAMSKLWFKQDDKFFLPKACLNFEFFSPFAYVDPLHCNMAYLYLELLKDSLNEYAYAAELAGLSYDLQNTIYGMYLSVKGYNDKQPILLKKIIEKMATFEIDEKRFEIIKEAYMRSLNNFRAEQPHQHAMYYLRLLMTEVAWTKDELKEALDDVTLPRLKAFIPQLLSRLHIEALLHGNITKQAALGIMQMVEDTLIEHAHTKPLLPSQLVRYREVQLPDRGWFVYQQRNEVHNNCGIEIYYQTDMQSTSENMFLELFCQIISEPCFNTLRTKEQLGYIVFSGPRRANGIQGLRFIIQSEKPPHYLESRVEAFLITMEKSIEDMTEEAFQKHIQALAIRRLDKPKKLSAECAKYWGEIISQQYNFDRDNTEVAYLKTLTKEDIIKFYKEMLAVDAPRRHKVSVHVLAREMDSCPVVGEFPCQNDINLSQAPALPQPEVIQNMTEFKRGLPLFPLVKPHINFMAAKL

This assay addresses Insulin-degrading enzyme (Homo sapiens) (UniProt P14735). As to the kind of experiment: inhibitors of wild-type recombinant IDE, late-stage follow-up, counter-screen for IDE inhibitor project, biochemical, fluorescence polarization, run by assay provider (AID 624067). Particulars: FAbetaB cleavage;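 active means IC50 at or below 10 µM; inactive means IC50 above 10 µM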. The gist of the method:
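Material: recombinant WT human IDE / Quantity: IDE 1 nM final / Also added: FAbetaB substrate 100 nM / Compound dosing: 10 semi-log points, top 100 µM / Incubation: reaction at 22 °C / Signal: fluorescence polarization (ex 485 nm, em 525 nm) after avidin/1,10-phenanthroline stop / Benchmarks: high control with reference IDE inhibitor Ii1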
Consider `Clc1cccc(-c2nnc(SCc3nc4ccccc4[nH]3)n2Cc2ccco2)c1`, for which the half-inhibitory concentration (IC50) is 3.9 µM.
Under `O=C(Nc1cccc(C(F)(F)F)c1)c1csc(-c2ccncc2)n1` stands 5.3 µM; under `Cc1cccc(-c2nnc(SCc3nc4ccccc4[nH]3)n2Cc2ccco2)c1`, 5.7 µM and 8.9 µM; under `COc1ccc(C(=O)N2CCN(C(=O)C3COc4ccccc4O3)CC2)cc1OC` (stereo not given), 1.9 µM and > 33 µM (inactive).
In the case of `O=c1c2ccccc2sn1-c1cc(S(=O)(=O)N2CCOCC2)ccc1N1CCOCC1`, the IC50 was 1.4 µM.
